# PDI inh = PDI (human) enzyme inhibition; AID 588391; inhibition, % at 10 µM; PDI insulin aggregation turbidity, A650, 90 min; 350,000 tested, 0.052% active; P07237;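 active = mean inhibition across replicates of 30% or more, whatever share of single replicates reach that level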
# Target sequence (P07237 whole entry, looked up): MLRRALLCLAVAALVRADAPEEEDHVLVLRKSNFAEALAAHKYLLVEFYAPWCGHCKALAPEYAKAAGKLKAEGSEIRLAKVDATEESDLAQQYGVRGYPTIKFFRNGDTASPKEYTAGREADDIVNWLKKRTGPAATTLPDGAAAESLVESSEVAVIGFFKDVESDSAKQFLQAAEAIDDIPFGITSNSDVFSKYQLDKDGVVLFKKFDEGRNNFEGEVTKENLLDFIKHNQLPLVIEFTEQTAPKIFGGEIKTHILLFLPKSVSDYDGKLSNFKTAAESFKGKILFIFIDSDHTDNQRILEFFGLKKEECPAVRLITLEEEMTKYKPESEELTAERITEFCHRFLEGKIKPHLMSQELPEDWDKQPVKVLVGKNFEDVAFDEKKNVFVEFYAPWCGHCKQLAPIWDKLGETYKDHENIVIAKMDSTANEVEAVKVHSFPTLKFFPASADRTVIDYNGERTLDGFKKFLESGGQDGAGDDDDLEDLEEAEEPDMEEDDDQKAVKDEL
# FN deposition inh = fibronectin deposition inhibition | AH1F fibroblasts, Alexa488-fibronectin deposition fluorescence, overnight | inhibition, % at 12.6 µM | 350,000 tested, 0.086% active;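 active = mean inhibition across replicates of 30% or more, regardless of how many single replicates reach that level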;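 note: positive control wells lacked labelled fibronectin entirely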
#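 Material: AH1F fibroblasts assembling fluorescent fibronectin matrix; amount: 10000 AH1F cells/well; medium: DMEM, 2% serum; reagent: Alexa488-fibronectin, 24 nM final in well; dosing: single compound dose, delivered by pin transfer; incubation: 1 h adhesion, overnight exposure; detection: fluorescence after three HBSS washes, excitation 485 nm, emission 525 nm; measure: fibronectin deposition inhibition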
# Ecoli rRNA inh = selective bacterial rRNA inhibition in E. coli; 350,000 tested, 1.6% active; E. coli WT GFP vs humanized-ribosome RFP mutants, fluorescence, 24 h; hits give low values; DMSO median 0, no signal -100; GFP signal change (wild-type ribosome), % (no concentration beside the values); AID 720706;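 active = significant combined selectivity score with lowered wild-type GFP, culture density cut under 30%, mutant RFP and density less affected; inactive = any of these conditions unmet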
# ERp5 inh = inhibitors of human ERp5. inhibition, % at 9.99 µM. Q15084. ERp5 insulin aggregation, absorbance 650 nm, 90 min. AID 651711. 350,000 tested, 0.05% active;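 active = mean replicate inhibition above about 25%, with every replicate also reaching it, limit read from the data, passing the limit was not always enough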
# PvdQ acylase = P. aeruginosa PvdQ acylase inhibition; purified PvdQ acylase, fluorescence plate reader; inhibition, % at 10 µM; 340,000 tested, 0.063% active; AID 488965; in the data active = inhibition above about 30%, passing the limit was not always enough;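 note: 0% = vehicle neutral wells and 100% = reference inhibitor wells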
# HIV Env fusion = inhibitors of HIV Env-mediated cell fusion | HeLa-JRFL Env/CEM21 cell fusion, luciferase | AID 651610 | 360,000 tested, 1.1% active | inhibition, % at 12.3 µM;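 active = mean replicate inhibition score of at least 50 and every replicate individually at or above 50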;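 note: 0% = plate neutral controls and 100% = maraviroc near 300 nM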
# The depositor's hits bear a star; ? = inconclusive; · = no result shown; [ ] = remark or other dose. Shown are actives, neighbours in structure and some others; about 2.2% of the full set was active somewhere.
SMILES,PDI inh,FN deposition inh,Ecoli rRNA inh,ERp5 inh,PvdQ acylase,HIV Env fusion
C[C@@H]1CN([C@@H](C)CO)C(=O)c2cc(C#CCN(C)C)cnc2O[C@@H]1CN(C)Cc1cccc(F)c1,·,1,1,·,·,5[16.7 µM]
CCCCCCC1CCC(C(=O)NC(CCSC)C(=O)NC(C(=O)OC)C(C)C)CC1 (configuration not stated),2,-9,·,·,1,57*
Cc1noc(C)c1S(=O)(=O)N(C)C[C@@H]1Oc2ccc(NC(=O)Nc3ccc(F)cc3)cc2CC(=O)N([C@@H](C)CO)C[C@@H]1C,·,·,-2,-1,·,55*[16.7 µM]
C[C@H]1CN([C@@H](C)CO)C(=O)c2cc(NS(=O)(=O)c3ccc(F)cc3)ccc2O[C@H]1CN(C)S(=O)(=O)c1ccc(F)cc1,·,·,-3,0,·,58*[16.7 µM]
COc1cc(/C=C/C(=O)c2ccc3c(c2)OCCO3)cc(OC)c1OC,4,7,-8,-3,-13,-52
Brc1ccc(/C=N/Nc2ccc3ccccc3n2)cc1,-6,·,·,·,23,·
O=C(c1ccc(Cl)c(Cl)c1)N1CCC(=O)N([C@H](COCc2ccccc2)Cc2ccccc2)CC1,·,12,-6,-4,·,64*
C[C@H](CO)N1C[C@H](C)[C@H](CN(C)Cc2ccc3c(c2)OCO3)Oc2ccc(NC(=O)CCN3CCOCC3)cc2C1=O,·,-2,4,0,·,23[16.7 µM]
C[C@@H]1CN([C@@H](C)CO)C(=O)c2cc(N(C)C)ccc2O[C@@H](C)CCCCO[C@H]1CN(C)Cc1ccc2c(c1)OCO2,·,·,-3,1,·,-19[16.7 µM]
C[C@@H]1CCCCO[C@@H](CN(C)Cc2ccc(Cl)c(Cl)c2)[C@H](C)CN([C@@H](C)CO)C(=O)c2cc(NC(=O)Nc3cccc4ccccc34)ccc2O1,·,·,-1,-7,·,15[16.7 µM]
Cc1ccccc1CSCC(=O)NC1CCCC1,15,·,·,·,-13,·
CO[C@H](CN(C)Cc1cc(F)ccc1F)[C@H](C)CN(C(=O)Nc1ccc(F)cc1)[C@H](C)CO,·,-2,-4,-2,·,·
COC(=O)[C@]1(Cc2ccccc2)N[C@H](CN(C)S(=O)(=O)c2ccc(-c3ccccc3)cc2)[C@@H]2C(=O)N(Cc3ccccc3)C(=O)[C@@H]21,-9,4,3,1,-11,59*
COc1ccc(NC(=O)C2CCCN2S(=O)(=O)c2ccc3c(c2)CCC(=O)N3)cc1 (configuration not stated),·,1,12,6,3,-7
COC(=O)C[C@@H]1CC[C@@H]2[C@H](COC[C@H](O)CN2C(=O)Nc2ccccc2OC)O1,·,-2,7,-3,·,-7[16.7 µM]
COc1ccc(NC(=O)c2c3c(nc4ccccc24)CCN(Cc2ccccc2)C3)c(OC)c1,-4,7,-1,-5,-3,2
COc1ccc2c3c(n(C)c2c1)[C@H](CO)N(CC1CC1)CC31CN(C(=O)Nc2ccccc2)C1,·,·,-3,·,·,·
COc1ccc(/C=C/C(=O)Nc2ccc(C)c(S(=O)(=O)N3CCOCC3)c2)cc1,4,·,·,·,10,·
COCCn1nnnc1C(c1cccs1)N1CCN(c2nc3ccccc3s2)CC1 (configuration not stated),-4,·,-22*,1,-8,·
O=C(C[C@H]1C=C[C@@H](NS(=O)(=O)c2ccccc2)[C@@H](CO)O1)N1CCN(c2ccccc2)CC1,·,·,-1,2,·,·
O=C(c1ccccc1F)N1CCN(Cc2cccc(Cl)c2)CC1,-1,0,·,·,-9,69*
CC(C)(C)Nc1nc2nonc2nc1NC(C)(C)C,-11,·,-49*,4,1,·
O=CNc1ccc2c(c1)Cc1cc([N+](=O)[O-])ccc1-2,-2,·,-30,-6,-2,75*
Cc1nc2c(C)cccn2c1/C(O)=C1\C(=O)C(=O)N(CCN(C)C)C1c1cccs1 (configuration not stated),5,-5,-26*,0,-2,1
CN(C)Cc1cn(CC[C@@H]2CC[C@H](NS(=O)(=O)c3ccc(-c4ccccc4)cc3)[C@@H](CO)O2)nn1,·,3,-1,4,·,-8[16.7 µM]
SMILES,PDI inh,FN deposition inh,Ecoli rRNA inh,ERp5 inh,PvdQ acylase,HIV Env fusion
CCS(=O)(=O)N[C@H]1C=C[C@H](CC(=O)Nc2ccccc2)O[C@H]1CO,·,·,-2,5,·,·
COC(=O)C[C@H]1CC[C@@H]2[C@@H](COc3ccc(NC(=O)c4cccc(OC)c4)cc3C(=O)N2C)O1,·,-10,-8,11,·,-3[16.7 µM]
O=C(Nc1nc2cc3c(cc2s1)OCCO3)C1=COCCO1,4,0,-7,-2,7,64*
C[C@@H]1CN([C@H](C)CO)S(=O)(=O)c2ccc(-c3cccc(F)c3)cc2O[C@@H]1CN(C)S(=O)(=O)c1ccccc1,·,·,2,9,·,107*[16.7 µM]
Cc1ccc(S(=O)(=O)Nc2c(C)cc([N+](=O)[O-])cc2C)cc1,-11,-5,-22*,-10,-2,?
C[C@@H]1CN([C@H](C)CO)C(=O)c2cc(NC(=O)Nc3ccc4c(c3)OCO4)ccc2O[C@@H](C)CCCCO[C@H]1CN(C)Cc1ccc(Cl)c(Cl)c1,·,·,-3,1,·,63*[16.7 µM]
O=C(O)CSCC(=O)Nc1ccc(C2CCCCC2)cc1,4,-10,·,·,-3,98*
CCCCn1c(SCC(=O)Nc2ccc(C)c(S(=O)(=O)N3CCOCC3)c2)nnc1C(CC)N(C)C (configuration not stated),32*,1,3,0,-10,-4
CC(=O)Nc1ccc(N(CC(O)Cn2c3ccccc3c3ccccc32)S(=O)(=O)c2ccc(C)cc2)cc1 (configuration not stated),-3,6,1,-4,8,105*
Cc1cc(Cl)ccc1C(=O)C1CCCN(C(=O)c2ccoc2)C1 (configuration not stated),4,3,-25*,5,-12,27
CCc1c(C)n([O-])c2c([n+]1=O)CCC2,46*,·,·,·,1,·
C[C@@H]1CN([C@H](C)CO)C(=O)Cc2cc(NC(=O)Nc3ccc(F)cc3)ccc2O[C@H]1CN(C)Cc1ccncc1,·,·,-8,-4,·,·
CCCC#Cc1cnc2c(c1)C(=O)N([C@@H](C)CO)C[C@@H](C)[C@H](CN(C)C(=O)c1cccc(F)c1)O2,·,·,13,0,·,23[16.7 µM]
O=C(CCCc1nc(-c2ccc(Cl)cc2)no1)Nc1cccnc1,1,-1,·,·,-11,61*
CC(C)NC(=O)N(C)C[C@@H]1Oc2ncc(-c3cc4ccccc4o3)cc2C(=O)N([C@H](C)CO)C[C@@H]1C,·,18,-11,28*,·,15[16.7 µM]
COc1ccc(-c2nc3cc(NC(=O)Cc4ccc(OC)c(OC)c4)ccc3o2)cc1,-16,2,·,·,8,63*
C[C@@H]1CN([C@@H](C)CO)C(=O)c2cc(NS(=O)(=O)c3ccccc3)ccc2O[C@H]1CN(C)C(=O)Nc1ccc2c(c1)OCO2,·,-5,4,58*,·,-10[16.7 µM]
C[C@@H]1CN([C@@H](C)CO)C(=O)c2cc(NS(=O)(=O)c3ccc(Cl)cc3)ccc2O[C@@H](C)CCCCO[C@@H]1CN(C)C(=O)c1ccccc1,·,-4,2,-3,·,-20[16.7 µM]
